# What was measured:
# Sprague-Dawley rats = conditions: for Bederson’s neurological score: rat, intracerebroventricular 15 min prior to 60 min MCAo, vs vehicle
# [1] = CD-1 mice; value for 686 in brain
# [2] = test system: SH-SY5Y-GLuc-SERCaMP cells; assay: SERCaMP assay, acute treatment paradigm; assay type: cell-based, human; conditions: 30 μM compound; 200 nM thapsigargin; measured 8 h after thapsigargin
# [3] = test system: primary human skeletal muscle cells; assay: Human skeletal muscle exodosis assay; assay type: cell-based; conditions: 30-minute pre-treatment; 100 nM thapsigargin, 8 h
# Method in brief: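 Primary human myoblasts are grown in DMEM (4.5 g/L glucose) at 37°C and 5.5% CO2. They are plated at 7.3×10^3 cells/well on 3 mg/ml Matrigel-coated 96-well plates. Medium is sampled 4–8 h after thapsigargin. Secreted GLuc-SERCaMP is read as luminescence 8 h after 100 nM thapsigargin, after injecting 8 μM coelenterazine into 5 μl medium. n=11–12 wells per concentration.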
# [4] = test system: UPRE-NLuc reporter in SH-SY5Y cells; assay: UPRE luciferase reporter assay; assay type: cell-based, human; conditions: compound pre-treatment, then 100 nM thapsigargin
# [5] = test system: SH-SY5Y-GLuc-SERCaMP cells; assay: Oxygen-glucose deprivation; assay type: cell-based, human; conditions: 16 h hypoxia plus 24 h normoxia; for cell attachment and viability after OGD: drugs added at beginning of OGD
# [6] = test system: BiP, ERdj4, and ASNS mRNA in SH-SY5Y cells; assay: ER stress response transcriptional analysis; assay type: cell-based, human; conditions: 30 μM compounds 16 h prior to 4 h 100 nM thapsigargin
# Method in brief: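 SH-SY5Y cells were plated at 2.5×10^5 cells/500 μl in 24-well plates. Test compound (30 μM) was given 16 h before a 4 h exposure to 100 nM thapsigargin. Total RNA was isolated with on-column DNA digestion, and 0.5 μg was reverse-transcribed with cDNA diluted 1:20. BiP reports the ATF6 arm. Data are 2^-ddCq (n=6) versus thapsigargin only, by one-way ANOVA with Dunnett's test.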
# [7] = test system: INS-1 832/13 pTetR TO shWfs1 cells; assay: Wolfram caspase 3/7 assay; assay type: cell-based, rat; conditions: compounds and doxycycline for 48 h
# [8] = test system: SH-SY5Y human neuroblastoma cells stably expressing GLuc-SERCaMP; assay: GLuc-SERCaMP assay; assay type: cell-based; conditions: 4 h, read-out: EC50, GLuc-SERCaMP secretion in response to thapsigargin
# SH-SY5Y cells = assay: Endogenous SERCaMPs; assay type: cell-based, human; conditions: 20 μM
# Method in brief: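 SH-SY5Y cells were seeded at 5×10^4 cells/well in 96-well plates and given 16 h hypoxia plus 24 h normoxia with test compound (20 μM). At reperfusion, medium was fully exchanged to phenol red-free, serum-free esterase buffer (NaCl, KCl, MgCl2, CaCl2, glucose, 20 mM HEPES), collected 8 h later, and mixed 1:1 with 100 μM fluorescein […] substrate ([…]). Fluorescence (ex 465/em 528) was read after 1 h. n=24 wells; two-way ANOVA.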
# [9] = test system: SH-SY5Y cells transfected with GLuc-ERS constructs; assay: GLuc-ERS; assay type: cell-based, human; conditions: 20 μM
# Method in brief: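 SH-SY5Y cells are reverse-transfected with GLuc-ERS reporter constructs: 5 × 10^4 cells are plated onto the transfection complexes in antibiotic-free medium and grown 48 h. OGD is 16 h hypoxia plus 24 h normoxia, with the test compound added at the start of OGD. GLuc is assayed in medium and lysates with coelenterazine. The secretion index is extracellular/intracellular GLuc. n=9–15 wells.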
# [10] = test system: BiP/GRP78 protein levels in SH-SY5Y-SERCaMP cells; assay: BiP immunoblot; assay type: cell-based, human; conditions: 30 μM compounds 16 h prior to 4 h 100 nM thapsigargin
# [11] = test system: C57Bl/6J male mice on high fat diet; assay: Metabolic testing in Diet Induced Obese; conditions: DIO mice, 12 mg/kg i.p. daily; for fasting insulin / insulin resistance index (HOMA-IR): vs vehicle
# [12] = test system: ER calcium store in SH-SY5Y cells; assay: GCaMPer ER calcium assay; assay type: cell-based, human; conditions: 16 hour pre-treatment; 50 nM thapsigargin, 30 min
# [13] = test system: SH-SY5Y cells stably expressing a constitutively secreted GLuc (SH-SY5Y-GLuc); assay: SH-SY5Y-GLuc counterscreen; assay type: cell-based, human; conditions: 19 h treatment
# Method in brief: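 The counterscreen used SH-SY5Y cells expressing untagged, constitutively secreted Gaussia luciferase in 1536-well plates. Cells were exposed to test compound for 19 h, and GLuc was read from the medium. The ER-to-Golgi transport blocker brefeldin A (19 h) was titrated on each of eight plates as a control (n=2 per concentration).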
# [14] = 16 h hypoxia plus 24 h normoxia
smiles,measurement,setting,value
"CC(C)C[C@H]1C(=O)N2CCC[C@H]2[C@]2(O)O[C@](NC(=O)[C@@H]3C=C4c5cccc6c5c(c(Br)n6C(=O)C5CC5)C[C@H]4N(C)C3)(C(C)C)C(=O)N12.Cl [analog 686, (6aR,9R)-5-bromo-4-(cyclopropanecarbonyl)-N-((2R,5S,10aS,10bS)-10b-hydroxy-5-isobutyl-2-isopropyl-3,6-dioxooctahydro-8H-oxazolo[3,2-a]pyrrolo[2,1-c]pyrazin-2-yl)-7-methyl-4,6,6a,7,8,9-hexahydroindolo[4,3-fg]quinoline-9-carboxamide, HCl]",reduction of infarction volume compared with bromocriptine,Sprague-Dawley rats; rat MCAO,more effective than bromocriptine
same,Bederson’s neurological score,Sprague-Dawley rats,significant reduction
same,metabolic conversion to the parent bromocriptine molecule,[1],< 1%
O=C1CN(/N=C/c2ccc(-c3ccc([N+](=O)[O-])cc3)o2)C(O)=N1 [dantrolene],"SERCaMP release, compound added 30 min pre- to 2 hours post-thapsigargin",[2],inhibited SERCaMP release
same,"SERCaMP release, compound added 4 hours post-thapsigargin",[2],inactive
same,GLuc-SERCaMP release in primary human skeletal muscle cells,[3],partially attenuated GLuc-SERCaMP release
same,UPRE-NLuc activation,[4],inactive
same,GLuc-SERCaMP secretion after OGD,[5],decreased GLuc-SERCaMP secretion
same,cell attachment and viability after OGD,[5],improved cell attachment and viability
COc1ccc(CCN(C)CCCC(C#N)(c2ccc(OC)c(OC)c2)C(C)C)cc1OC (stereo not drawn) [verapamil],"SERCaMP release, compound added 30 min pre- to 2 hours post-thapsigargin",[2],inhibited SERCaMP release
same,"SERCaMP release, compound added 4 hours post-thapsigargin",[2],inactive
same,GLuc-SERCaMP release in primary human skeletal muscle cells,[3],partially attenuated GLuc-SERCaMP release
same,BiP mRNA levels,[6],reduced expression of BiP
same,caspase 3/7 activation associated with Wfs1 knockdown,[7],reduced caspase 3/7 activation
same,UPRE-NLuc activation,[4],diminished UPRE-NLuc activation
C/C=C(/C)C(=O)O[C@H]1C(C)=C2[C@H]([C@@H]1OC(=O)CCCCCCC)[C@@](C)(OC(C)=O)C[C@H](OC(=O)CCC)[C@@]1(O)[C@H]2OC(=O)[C@@]1(C)O [Thapsigargin],EC50,[8],112 nM
CC(C)C[C@H]1C(=O)N2CCC[C@H]2[C@]2(O)O[C@](NC(=O)[C@@H]3C=C4c5cccc6[nH]c(Br)c(c56)C[C@H]4N(C)C3)(C(C)C)C(=O)N12 [bromocriptine],"SERCaMP release, compound added 30 min pre- to 2 hours post-thapsigargin",[2],inhibited SERCaMP release
same,"SERCaMP release, compound added 4 hours post-thapsigargin",[2],inactive
same,"thapsigargin-induced secretion of PDI, MANF, and carboxylesterases",SH-SY5Y cells; 0.5 h before or 1 h following 200 nM thapsigargin,reduced thapsigargin-induced secretion of all three proteins
same,OGD-induced release of carboxylesterases,SH-SY5Y cells; [14],decreased
same,GLuc-SERCaMP release in primary human skeletal muscle cells,[3],partially attenuated GLuc-SERCaMP release
same,Bederson’s neurological score,Sprague-Dawley rats,significant reduction
same,BiP mRNA levels,[6],reduced expression of BiP
same,thapsigargin-induced release of GLuc-ERS reporter proteins,"[9]; 30 min pre-treatment, 200nM thapsigargin 8 h",broadly inhibited thapsigargin-induced release of the reporter proteins
same,OGD-induced release of GLuc-ERS reporter proteins,[9]; [14],broadly reduced the OGD-induced release of the reporter proteins
same,caspase 3/7 activation associated with Wfs1 knockdown,[7],reduced caspase 3/7 activation
same,BiP/GRP78 protein levels,[10],reduced thapsigargin-induced accumulation
same,UPRE-NLuc activation,[4],diminished UPRE-NLuc activation
same,change in body weight following the first week of injections,[11],significant decrease in body weight
same,cumulative caloric intake and energy expenditure during the three weeks of treatment,[11],significantly higher
same,fasting glucose levels at 4 hours,[11],reduced fasting glucose levels
same,food intake at the end of the second and third week of injections,[11],elevated
same,glucose excursion AUC in glucose tolerance tests,[11],reduced the glucose excursion AUC
same,fasting insulin,[11],reduced
same,insulin resistance index (HOMA-IR),[11],reduced
same,effect on ER calcium (GCaMPer fluorescence),[12],stabilizing effect on ER calcium
same,GLuc-SERCaMP secretion after OGD,[5],decreased GLuc-SERCaMP secretion
same,cell attachment and viability after OGD,[5],improved cell attachment and viability
COc1ccc2c(c1)[C@]13CCCC[C@@H]1[C@H](C2)N(C)CC3 [dextromethorphan],"SERCaMP release, compound added 30 min pre- to 2 hours post-thapsigargin",[2],inhibited SERCaMP release
same,"SERCaMP release, compound added 4 hours post-thapsigargin",[2],inactive
same,GLuc-SERCaMP release in primary human skeletal muscle cells,[3],partially attenuated GLuc-SERCaMP release
same,UPRE-NLuc activation,[4],diminished UPRE-NLuc activation
same,effect on ER calcium (GCaMPer fluorescence),[12],no effect
"CC(C)C[C@H]1C(=O)N2CCC[C@H]2[C@]2(O)O[C@](NC(=O)[C@@H]3C=C4c5cccc6c5c(c(Br)n6C(=O)NC5CC5)C[C@H]4N(C)C3)(C(C)C)C(=O)N12.Cl [analog 688, (6aR,9R)-5-bromo-N4-cyclopropyl-N9-((2R,5S,10aS,10bS)-10b-hydroxy-5-isobutyl-2-isopropyl-3,6-dioxooctahydro-8H-oxazolo[3,2-a]pyrrolo[2,1-c]pyrazin-2-yl)-7-methyl-6a,7,8,9-tetrahydroindolo[4,3-fg]quinoline-4,9(6H)-dicarboxamide, HCl]",Bederson’s neurological score,Sprague-Dawley rats,significant reduction
same,metabolic conversion to the parent bromocriptine molecule,[1],no detectable conversion
same,change in body weight following the first week of injections,[11],did not show
same,cumulative caloric intake and energy expenditure during the three weeks of treatment,[11],did not show
same,fasting glucose levels at 4 hours,[11],reduced fasting glucose levels
same,food intake at the end of the second and third week of injections,[11],did not show
same,fasting insulin,[11],reduced
same,insulin resistance index (HOMA-IR),[11],reduced
COc1ccc([C@@H]2Sc3ccccc3N(CCN(C)C)C(=O)[C@@H]2OC(C)=O)cc1 [diltiazem],"SERCaMP release, compound added 30 min pre- to 2 hours post-thapsigargin",[2],inhibited SERCaMP release
same,"SERCaMP release, compound added 4 hours post-thapsigargin",[2],inactive
same,GLuc-SERCaMP release in primary human skeletal muscle cells,[3],partially attenuated GLuc-SERCaMP release
same,caspase 3/7 activation associated with Wfs1 knockdown,[7],reduced caspase 3/7 activation
same,UPRE-NLuc activation,[4],inactive
same,effect on ER calcium (GCaMPer fluorescence),[12],no effect
same,GLuc-SERCaMP secretion after OGD,[5],decreased GLuc-SERCaMP secretion
same,cell attachment and viability after OGD,[5],improved cell attachment and viability
C[C@@H]1C[C@@H]([C@H](O)CC2CC(=O)NC(=O)C2)C(=O)[C@@H](C)C1 [cycloheximide],activity in the SH-SY5Y-GLuc counterscreen,[13],inhibitory activity
